Hits are enriched below; roughly 3.3% of the tested compounds scored in any of these assays.
SENP8 block-1 – human SENP8 protease inhibitors, primary screen, biochemical, fluorescence, Nedd8 protein substrate, uHTS; Sentrin-specific protease 8 (Homo sapiens), Q96LD8; recombinant SENP8; inhibition, % at 20 µM; 0.64% of 360,000 active; AID 602440, 2012; in the data active means inhibition mostly above about 40%, no sharp cut-off; inactive means mostly below about 27%
SENP6 inh – SENP6 protease inhibitors, primary screen, biochemical, luminescence, uHTS; Sentrin-specific protease 6 (Homo sapiens), Q9GZR1; Recombinant SENP6 catalytic domain, aminoluciferin luminescence; inhibition, % at 10 µM; 1.8% of 330,000 active; AID 2599, 2010;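 active means inhibition above about 50% at the single tested dose, limit read from the data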;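 further: plate controls were DMSO wells with enzyme for no effect and DMSO wells lacking enzyme for full effect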
Target sequence (Q9GZR1 628-1112 limits assumed): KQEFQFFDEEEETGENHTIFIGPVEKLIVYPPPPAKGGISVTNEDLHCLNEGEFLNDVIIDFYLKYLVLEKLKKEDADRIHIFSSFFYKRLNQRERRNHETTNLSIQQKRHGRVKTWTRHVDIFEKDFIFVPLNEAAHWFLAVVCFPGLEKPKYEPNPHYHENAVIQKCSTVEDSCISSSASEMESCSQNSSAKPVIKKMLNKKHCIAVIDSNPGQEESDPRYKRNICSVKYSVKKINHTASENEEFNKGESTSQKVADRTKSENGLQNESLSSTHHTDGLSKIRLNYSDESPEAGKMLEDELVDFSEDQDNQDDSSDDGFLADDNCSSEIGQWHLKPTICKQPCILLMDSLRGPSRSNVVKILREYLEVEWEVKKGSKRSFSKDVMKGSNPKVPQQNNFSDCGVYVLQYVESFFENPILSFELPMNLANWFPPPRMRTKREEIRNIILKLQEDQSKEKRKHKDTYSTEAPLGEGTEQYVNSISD
CendR NRP1 mod – modulators of CendR peptide binding to NRP-1, primary screen, biochemical, fluorescence polarization, uHTS; 0.85% of 360,000 active; AID 602438, 2012; inhibition, % at 25 µM; Neuropilin-1 (Homo sapiens), O14786; FAM-RPARPAR peptide binding to NRP-1;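 active means inhibition or corrected inhibition above about 18%, plus a signal ratio from 0.5 to 1.5, limit read from the data, passing the limit was not always enough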
SENP1 FRET inh – human SENP1 catalytic domain inhibitors, primary screen, biochemical, FRET, uHTS; Sentrin-specific protease 1 (Homo sapiens), Q9P0U3; recombinant SENP1 catalytic domain, CyPet-SUMO1-YPet FRET cleavage; inhibition, % at 10 µM; 0.21% of 360,000 active;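 active means inhibition at least 30% at 10 µM, raw YFP signal under a set limit, fluorescence ratio 0.5 to 1.5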;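 further: 0% = enzyme with DMSO and 100% = no enzyme wells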
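material = recombinant human SENP1 catalytic domain, His6-tagged | quantity = 20 pM enzyme | reagent = 25 nM SUMO1 FRET substrate | compound dosing = 10 µM single point, 0.5% DMSO | timing = 50 min enzyme reaction, room temperature, light-protected | detection = FRET, CFP and YFP emission | control set = no-enzyme low, enzyme-DMSO high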
SENP7 block – SENP7 protease inhibitors, primary screen, biochemical, luminescence, uHTS; AID 434973, 2010; 1.5% of 330,000 active; recombinant SENP7, Z-RLRGG-aminoluciferin luminescence, 40 min; inhibition, % at 5 µM; Sentrin-specific protease 7 (Homo sapiens), Q9BQF6;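 active means inhibition above about 50% at the single test dose, limit read from the data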;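 further: plate controls were DMSO with enzyme for no effect and no enzyme buffer wells for full effect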
SENP8 block-2 – SENP8 protease inhibitors, primary screen, biochemical, luminescence; inhibition, % at 10 µM; 1.2% of 330,000 active; purified SENP8, Z-RLRGG-aminoluciferin cleavage; Sentrin-specific protease 8 (Homo sapiens), Q96LD8; AID 2540, 2010; in the data active means inhibition above about 50%
* = called active by the depositor; i = inactive; / = no result shown.

SMILES	SENP8 block-1	SENP6 inh	CendR NRP1 mod	SENP1 FRET inh	SENP7 block	SENP8 block-2
CCNC(=O)C1CCCN(C(=O)c2ccccc2OC(F)(F)F)CC1 (stereo unspecified)	23	/	-1	4	/	/
CCCc1nc2c3ccccc3ccn2c1Cc1ccccc1	-47	/	-9	-2	/	/
C=CCn1c(=NC(=O)c2cccc(N3C(=O)CCC3=O)c2)sc2cccc(OC)c21	-426	6	12	0	-5	9
Cn1c(=O)c2c(ncn2CC(=O)OCCCC(=O)c2ccc(Br)cc2)n(C)c1=O	6	-20	11	-1	3	-1
c1ccc2c(c1)CCCN2Cc1nnnn1CC1CCCO1 (stereo unspecified)	-21	-4	24*	-25	-9	-15
Cn1cccc1C(=O)C(=O)Nc1cccc(Cl)c1Cl	20	12	-12	3	89*	4
CC(=O)OCCNc1cc(N2CCN(C)CC2)c2noc3c2c1C(=O)c1ccccc1-3	47*	/	14	12	/	/
CCOC(=O)C1(C)CCCN1C(=O)c1snnc1C (stereo unspecified)	7	/	-3	-8	/	/
COc1ccc(C2NC(=O)c3ccccc3O2)cc1 (stereo unspecified)	-12	7	23*	2	-8	-5
O=[N+]([O-])c1ccc(/C=N/n2c(CO)nc3ccccc32)s1	53*	27	2	58	28	5
COc1ccc(-c2csc(Nc3cccnc3)n2)cc1	18	7	25*	-2	-3	-24
O=C(O)C1CC(=O)N(c2ccc(Br)cc2)C1 (stereo unspecified)	16	3	4	-1	0	-1
COC(C[C@H]1O[C@@H]1[C@H](O)[C@H](C)OCc1ccccc1)OC	18	9	26*	-1	-2	9
c1ccc(Cc2nc(-c3ccccn3)no2)cc1	6	-24	-7	-2	-32	-10
CC1CCC(NC(=O)COC(=O)c2cccnc2Cl)CC1 (stereo unspecified)	2	6	24*	3	-3	2
CCN=c1scc(-c2ccccc2)n1/N=C/c1ccccn1	-20	63*	12	-31	52*	46
COc1ccc(NC(=O)c2cc(-c3cccc(OC)c3)on2)cc1	18	-20	-7	2	5	-14
CNc1ccccc1	13	-4	-3	3	4	9
CN(C)CCCNC(=O)c1cccc(-c2cnc3cccnn23)c1	i	/	2	-11	/	/
COC(=O)c1cc2ccccc2c([N+](=O)[O-])c1O	14	/	23*	3	/	/
C[C@@H]1OC(Nc2ccc(N=Nc3ccccc3)cc2)[C@H](O)[C@H](O)[C@H]1O (stereo partly specified)	40*	-1	-1	1	2	-3
N#CC(C#N)=Cc1cc2ccccc2nc1N1CCCCC1	-169	3	33*	-3	6	2
CCOC(=O)[C@]12CCCC=C1N(Cc1ccc3c(c1)OCO3)C(=O)[C@H](CC(=O)NCc1ccc(C)o1)C2	11	/	10	-3	/	/
COc1cccc(-c2oc3c(c2C(=O)OCCN(C)C)C(O)CCC3)c1 (stereo unspecified)	-370	/	4	2	/	/
COc1cc(C(=O)C(=O)N2CCN(c3ccccc3)CC2)cc(OC)c1OC	12	/	6	-1	/	/
SMILES	SENP8 block-1	SENP6 inh	CendR NRP1 mod	SENP1 FRET inh	SENP7 block	SENP8 block-2
CCOn1c(SCC)nc2ccccc2c1=O	9	-12	-3	3	1	-5
CCc1nc2oc3ccc(C)cc3c(=O)c2cc1C(=O)OC	-22	/	7	-11	/	/
C#CC1(NC(=S)Nc2cccc(OC)c2)CCCCC1	10	/	-3	0	/	/
CCCCCCCN1C(Nc2ccccc2)=NC[C@@H]1Cc1ccccc1	16	-5	26*	-1	-4	6
O=C(Nc1cccc2cccnc12)c1csc(COCCO)n1	-38	/	-5	-2	/	/
C/C(=N\NC(=O)C1CCCC1)c1ccc(C(C)C)cc1	5	-13	27*	1	11	-15
CCN(CC)c1ccc2cc(C#N)c(=O)oc2c1	-360	-1	25*	-24	-4	4
C=CCN1C(=O)c2ccc(C(=O)N(CCC)CC(=O)Nc3ccccc3C)cc2C1=O	2	-8	0	1	-10	-9
Cc1ccc(/C=C2\SC(=S)N(CC3CCCO3)C2=O)o1 (stereo unspecified)	34	8	-65	-35	7	6
Cc1cc(-c2ccc(F)cc2)nc2cc(C(N)=O)nn12	-454	-8	26*	-13	6	3
CC(/C=C(\NC(=O)c1ccccc1)C(=O)N=Nc1c(O)[nH]c2ccc(C)cc12)=C\c1ccccc1	51*	-8	-9	3	3	-1
O=C1NC(=S)SC1=Cc1ccc(F)cc1	28	/	-13	0	/	/
C(=C\c1ccccc1)/CN1CCN(C(c2cccc3ccccc23)c2nnnn2C2CCCC2)CC1 (stereo unspecified)	22	/	10	3	/	/
CCC(=O)N1CCC1(C)C(=O)NS(=O)(=O)c1cccc(C#N)c1 (stereo unspecified)	10	/	-1	-2	/	/
O=C(Nc1cccc2c(=O)[nH][nH]c(=O)c12)c1ccc([N+](=O)[O-])cc1	-72	/	1	-4	/	/
CCOC1=C2[C@@H](CN(S(=O)(=O)c3ccccc3C)[C@H]2c2ccc(Cl)cc2)[C@H]2C(=O)N(c3ccccc3)C(=O)[C@H]2C1	22	/	22*	1	/	/
COc1ccc2c(c1)N(C)/C(=C1/SC(=NCc3ccccc3)N(c3ccccc3)C1=O)S2	-31	-6	27*	-6	0	-9
O=c1cc(-c2ccccc2)[nH]c2ccccc12	-17	0	-1	0	-3	-9
CSc1cccc(CN2CCC(CO)(Cc3cccc(C(F)(F)F)c3)CC2)c1	9	13	30*	0	5	0
O=C(NCc1ccccc1)C(c1ccc(-c2ccccc2)cc1)N1CCN(c2ccccc2F)CC1 (stereo unspecified)	7	/	-15	1	/	/
O=C1NC(=O)/C(=C/c2ccco2)N1	-17	3	25*	3	1	6
